According to ChEMBL document CHEMBL3632612, “Discovery of WQ-3810: Design, synthesis, and evaluation of 7-(3-alkylaminoazetidin-1-yl)fluoro-quinolones as orally active antibacterial agents” (Eur J Med Chem, 2015):
pIC50: −log10 of the molar value. In brackets after ≈: the same amount, converted by molar mass.

What was measured:
Pseudomonas aeruginosa [1] = test: Antibacterial activity against Pseudomonas aeruginosa IFO3445 assessed as growth inhibition at 128 to 0.002 mg/L incubated for 18 hrs at 37 degC by agar dilution method; type: functional; conditions: IFO3445, 18 h
Method in brief: (§1)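 Agar dilution on Mueller Hinton agar per Japanese Society of Chemotherapy standard method; about 10⁴ cfu inoculated onto plates holding two-fold dilution series; incubation 37°C, 18 h; MIC read as growth endpoint.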

[2] = Drug excretion in Sprague-Dawley rat at 10 mg/kg, po after 24 hrs by HPLC; type: ADME, organism-based; conditions: in vivo, read-out: Drug excretion
Method in brief: (§2)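 Six-week male Sprague-Dawley rats, fasted overnight; oral dose suspended in 0.5% methylcellulose, iv dose dissolved in 0.04 N NaOH. Urine from intact rats in metabolic cages, bile from bile duct-cannulated rats, 0–24 h. Bile alkaline-hydrolysed (1 N NaOH, 37°C, 1 h) to convert glucuronides; HPLC with UV 290 nm and internal standard; % of dose; mean ± S.D., three rats.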

Escherichia coli [3] = test: Antibacterial activity against Escherichia coli 177 assessed as growth inhibition at 128 to 0.002 mg/L incubated for 18 hrs at 37 degC by agar dilution method; type: functional; conditions: Escherichia coli, 177, 18 h; method in brief: as §1
Proteus vulgaris = test: Antibacterial activity against Proteus vulgaris IFO3167 assessed as growth inhibition at 128 to 0.002 mg/L incubated for 18 hrs at 37 degC by agar dilution method; type: functional; conditions: IFO3167, 18 h; method in brief: as §1
Escherichia coli [4] = test: Antibacterial activity against Escherichia coli NIHJ assessed as growth inhibition at 128 to 0.002 mg/L incubated for 18 hrs at 37 degC by agar dilution method; type: functional; method in brief: as §1
Providencia rettgeri = test: Antibacterial activity against Providencia rettgeri W1008 assessed as growth inhibition at 128 to 0.002 mg/L incubated for 18 hrs at 37 degC by agar dilution method; type: functional; conditions: W1008, 18 h; method in brief: as §1
Salmonella typhimurium = test: Antibacterial activity against Salmonella typhimurium IFO13245 assessed as growth inhibition at 128 to 0.002 mg/L incubated for 18 hrs at 37 degC by agar dilution method; type: functional, Salmonella enterica subsp. enterica serovar Typhimurium; conditions: Salmonella enterica, IFO13245, 18 h; method in brief: as §1
Klebsiella pneumoniae [5] = test: Antibacterial activity against Klebsiella pneumoniae KC-1 assessed as growth inhibition at 128 to 0.002 mg/L incubated for 18 hrs at 37 degC by agar dilution method; type: functional; conditions: KC-1, 18 h; method in brief: as §1
Serratia marcescens [6] = test: Antibacterial activity against Serratia marcescens IFO3736 assessed as growth inhibition at 128 to 0.002 mg/L incubated for 18 hrs at 37 degC by agar dilution method; type: functional; conditions: IFO3736, 18 h; method in brief: as §1
[7] = Drug excretion in Sprague-Dawley rat bile assessed as unmetabolized form at 10 mg/kg, po after 24 hrs by HPLC; type: ADME, organism-based; conditions: read-out: Drug excretion; method in brief: as §2
[8] = Solubility of the compound in JP2 solution at pH 6.8 after 24 hrs at 25 degC by HPLC; type: physicochemical
Method in brief: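 Excess solid shaken in JP2 (50 mM potassium dihydrogenphosphate, pH 6.8) at 25°C for 24 h to equilibrium, filtered 0.45 µm; filtrate concentration by reversed-phase UPLC, UV 290 nm; mean ± S.D., n=3.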

[9] = Oral drug absorption in Sprague-Dawley rat at 10 mg/kg, po after 24 hrs by HPLC; type: ADME, organism-based; conditions: in vivo
Method in brief: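 Absorption rate computed as total urinary plus biliary excretion (% of dose, summed means) after oral dosing divided by total after iv dosing; excretion measured in fasted male Sprague-Dawley rats by HPLC over 24 h, bile glucuronides alkaline-hydrolysed.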

[10] = Drug excretion in Sprague-Dawley rat urine at 10 mg/kg, po after 24 hrs by HPLC; type: ADME, organism-based; conditions: read-out: Drug excretion; method in brief: as §2
Pseudomonas aeruginosa [11] = test: Antibacterial activity against Pseudomonas aeruginosa 15846 assessed as growth inhibition at 128 to 0.002 mg/L incubated for 18 hrs at 37 degC by agar dilution method; type: functional; conditions: Pseudomonas aeruginosa, 15846, 18 h; method in brief: as §1
[12] = system: Acinetobacter calcoaceticus; test: Antibacterial activity against Acinetobacter calcoaceticus Ac-54 assessed as growth inhibition at 128 to 0.002 mg/L incubated for 18 hrs at 37 degC by agar dilution method; type: functional; conditions: Ac-54, 18 h; method in brief: as §1
DNA gyrase = DNA gyrase (Escherichia coli, UniProt P0AES4+P0AES6); test: Inhibition of Escherichia coli DNA gyrase preincubated for 5 mins at 37 degC before addition of relaxed pBR322 as substrate by supercoiling assay; type: protein-complex assay
Escherichia coli [13] = test: Antibacterial activity against Escherichia coli KC-14 assessed as growth inhibition at 128 to 0.002 mg/L incubated for 18 hrs at 37 degC by agar dilution method; type: functional; conditions: KC-14, 18 h; method in brief: as §1
Morganella morganii = test: Antibacterial activity against Morganella morganii W1026 assessed as growth inhibition at 128 to 0.002 mg/L incubated for 18 hrs at 37 degC by agar dilution method; type: functional; conditions: W1026, 18 h; method in brief: as §1
Klebsiella pneumoniae [14] = test: Antibacterial activity against Klebsiella pneumoniae DT-S assessed as growth inhibition at 128 to 0.002 mg/L incubated for 18 hrs at 37 degC by agar dilution method; type: functional; method in brief: as §1
Serratia marcescens [15] = test: Antibacterial activity against Serratia marcescens T-55 assessed as growth inhibition at 128 to 0.002 mg/L incubated for 18 hrs at 37 degC by agar dilution method; type: functional; conditions: T-55, 18 h; method in brief: as §1
Pseudomonas aeruginosa [16] = test: Antibacterial activity against Pseudomonas aeruginosa E-2 assessed as growth inhibition at 128 to 0.002 mg/L incubated for 18 hrs at 37 degC by agar dilution method; type: functional; conditions: E-2, 18 h; method in brief: as §1
Enterobacter cloacae = test: Antibacterial activity against Enterobacter cloacae IFO13535 assessed as growth inhibition at 128 to 0.002 mg/L incubated for 18 hrs at 37 degC by agar dilution method; type: functional; conditions: IFO13535, 18 h; method in brief: as §1
[17] = Passive permeability of the compound after 5 hrs at 25 degC by PAMPA assay; type: physicochemical; conditions: read-out: Peff
Method in brief: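 PAMPA: 10 µM compound in PBS with 5% MeOH in donor, PBS acceptor; 25°C, 5 h; both sides quantified by HPLC; Peff derived from donor/acceptor concentrations, volumes, 0.3 cm² filter area and 18,000 s; mean ± S.D., n=3.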

Citrobacter freundii = test: Antibacterial activity against Citrobacter freundii IFO1268 assessed as growth inhibition at 128 to 0.002 mg/L incubated for 18 hrs at 37 degC by agar dilution method; type: functional; conditions: IFO1268, 18 h; method in brief: as §1
Proteus mirabilis = test: Antibacterial activity against Proteus mirabilis IFO3849 assessed as growth inhibition at 128 to 0.002 mg/L incubated for 18 hrs at 37 degC by agar dilution method; type: functional; conditions: IFO3849, 18 h; method in brief: as §1
[18] = Drug excretion in Sprague-Dawley rat urine at 5 mg/kg, iv after 24 hrs by HPLC; type: ADME, organism-based; conditions: read-out: Drug excretion; method in brief: as §2
[19] = Drug excretion in Sprague-Dawley rat bile assessed as unmetabolized form at 5 mg/kg, iv after 24 hrs by HPLC; type: ADME, organism-based; conditions: read-out: Drug excretion; method in brief: as §2
[20] = Drug excretion in Sprague-Dawley rat assessed as unmetabolized form at 5 mg/kg, iv after 24 hrs by HPLC; type: ADME, organism-based; conditions: in vivo, read-out: Drug excretion; method in brief: as §2

MIC (Pseudomonas aeruginosa [1]) | dose excreted at 24 h [2] | MIC (Escherichia coli [3]) | MIC (Proteus vulgaris) | MIC (Escherichia coli [4]) | MIC (Providencia rettgeri) | MIC (Salmonella typhimurium) | MIC (Klebsiella pneumoniae [5]) | MIC (Serratia marcescens [6]) | dose excreted at 24 h [7] | solubility at 24 h [8] | Fa at 24 h [9] | dose excreted at 24 h [10] | MIC (Pseudomonas aeruginosa [11]) | MIC [12] | pIC50 (DNA gyrase) | MIC (Escherichia coli [13]) | MIC (Morganella morganii) | MIC (Klebsiella pneumoniae [14]) | MIC (Serratia marcescens [15]) | Compound | also measured
0.21 µg/mL (≈ 0.455 µM) | 91% | 0.012 µg/mL (≈ 0.026 µM) | 0.21 µg/mL (≈ 0.455 µM) | 0.012 µg/mL (≈ 0.026 µM) | 0.21 µg/mL (≈ 0.455 µM) | 0.21 µg/mL (≈ 0.455 µM) | 0.21 µg/mL (≈ 0.455 µM) | 0.21 µg/mL (≈ 0.455 µM) | 74% | 41 µg/mL (≈ 88.9 µM) | > 90% | 17% | 0.21 µg/mL (≈ 0.455 µM) | 0.21 µg/mL (≈ 0.455 µM) | 6.39 | 0.012 µg/mL (≈ 0.026 µM) | 0.21 µg/mL (≈ 0.455 µM) | 0.21 µg/mL (≈ 0.455 µM) | 0.21 µg/mL (≈ 0.455 µM) | CCCNC1CN(c2c(F)cc3c(=O)c(C(=O)O)cn(-c4nc(N)c(F)cc4F)c3c2C)C1 | MIC (Pseudomonas aeruginosa [16]): 0.21 µg/mL (≈ 0.455 µM); MIC (Enterobacter cloacae): 0.21 µg/mL (≈ 0.455 µM); Papp at 5 h [17]: 1.1 ×10⁻⁶ cm/s; MIC (Citrobacter freundii): 0.21 µg/mL (≈ 0.455 µM); MIC (Proteus mirabilis): 0.21 µg/mL (≈ 0.455 µM)
0.17 µg/mL (≈ 0.368 µM) | 92% | 0.01 µg/mL (≈ 0.0217 µM) | 0.17 µg/mL (≈ 0.368 µM) | 0.01 µg/mL (≈ 0.0217 µM) | 0.17 µg/mL (≈ 0.368 µM) | 0.17 µg/mL (≈ 0.368 µM) | 0.17 µg/mL (≈ 0.368 µM) | 0.17 µg/mL (≈ 0.368 µM) | 68% | 41 µg/mL (≈ 88.9 µM) | > 90% | 24% | 0.17 µg/mL (≈ 0.368 µM) | 0.17 µg/mL (≈ 0.368 µM) | 6.36 | 0.01 µg/mL (≈ 0.0217 µM) | 0.17 µg/mL (≈ 0.368 µM) | 0.17 µg/mL (≈ 0.368 µM) | 0.17 µg/mL (≈ 0.368 µM) | Cc1c(N2CC(NC(C)C)C2)c(F)cc2c(=O)c(C(=O)O)cn(-c3nc(N)c(F)cc3F)c12 | MIC (Pseudomonas aeruginosa [16]): 0.17 µg/mL (≈ 0.368 µM); MIC (Enterobacter cloacae): 0.17 µg/mL (≈ 0.368 µM); Papp at 5 h [17]: 1.2 ×10⁻⁶ cm/s; MIC (Citrobacter freundii): 0.17 µg/mL (≈ 0.368 µM); MIC (Proteus mirabilis): 0.17 µg/mL (≈ 0.368 µM)
0.061 µg/mL (≈ 0.145 µM) | 8.2% | 0.004 µg/mL (≈ 0.00954 µM) | 0.061 µg/mL (≈ 0.145 µM) | 0.004 µg/mL (≈ 0.00954 µM) | 0.061 µg/mL (≈ 0.145 µM) | 0.061 µg/mL (≈ 0.145 µM) | 0.061 µg/mL (≈ 0.145 µM) | 0.061 µg/mL (≈ 0.145 µM) | 4.2% | 27 µg/mL (≈ 64.4 µM) | 9.6% | 4% | 0.061 µg/mL (≈ 0.145 µM) | 0.061 µg/mL (≈ 0.145 µM) | 6.54 | 0.004 µg/mL (≈ 0.00954 µM) | 0.061 µg/mL (≈ 0.145 µM) | 0.061 µg/mL (≈ 0.145 µM) | 0.061 µg/mL (≈ 0.145 µM) | Cc1c(N2CC(N)C2)c(F)cc2c(=O)c(C(=O)O)cn(-c3nc(N)c(F)cc3F)c12 | dose excreted at 24 h [18]: 44%; dose excreted at 24 h [19]: 41%; MIC (Pseudomonas aeruginosa [16]): 0.061 µg/mL (≈ 0.145 µM); MIC (Enterobacter cloacae): 0.061 µg/mL (≈ 0.145 µM); Papp at 5 h [17]: 0.12 ×10⁻⁶ cm/s; MIC (Citrobacter freundii): 0.061 µg/mL (≈ 0.145 µM); MIC (Proteus mirabilis): 0.061 µg/mL (≈ 0.145 µM); dose excreted at 24 h [20]: 85%
